Several values for one entry are separate records, joined by “and”; a condition that tells them apart may be missing. Identical values can stand only once. Like-named read-outs stand apart in the source and are kept apart here.
Columns and labels:
[1] = Safety evaluation; format: in vivo, healthy adults; conditions: for Participants with any TEAEs: 60 mg
Procedure, shortened: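 3-period crossover; single 60 mg test compound, fasted ≥10 h pre and 4 h post, as granules in 20 mL water via 16 French NG tube or oral syringe, or intact capsule with 240 mL water; ≥5-day washout. TEAE: onset/worsening from first dose to 30 days after last; MedDRA 15.0; phone follow-up 5–10 days post final dose; all dosed subjects.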

[2] = dual delayed-release formulation; cited from earlier work
[3] = human, plasma, 60 mg

Tmax ([3]; oral): ~5 h
Tmax ([3]; po): ~5.5 h
SMILES: Cc1c(OCC(F)(F)F)ccnc1C[S@@+]([O-])c1nc2ccccc2[nH]1 [Dexlansoprazole, dexlansoprazole]
Tolerability ([1]; 60 mg capsule, single doses, all administration routes): well tolerated
Participants with any TEAEs ([1]; oral intact capsule, N=52): 12 (23.1%) n (%) and 12 (23.1) n (%)
Participants with any TEAEs ([1]; oral syringe administration, N=60): 10 (16.7%) n (%) and 10 (16.7) n (%)
Time of first release of dexlansoprazole after dosing [2]: 1 to 2 h
Time of second release of dexlansoprazole after dosing [2]: 4 to 5 h
